# Only some compounds are listed: those with a hit (about 2.2% of all), similar ones and a draw of the others.
# Mot1-301 SUMO: blocks SUMOylation pathway, rescuing yeast Mot1-301 growth. S. cerevisiae Mot1-301 growth rescue, ATP luminescence, 38.5C; percent above DMSO median, 100 means doubled. growth rescue, % at 18.8 µM. hit rate 1% among 320,000;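 active = every valid replicate shows activation above 250% relative to neutral control wells; inactive = the rest, any valid replicate at or below 250%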;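 also: OY570 slx delta 5 strain wells were the positive control but not used for scaling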
# CR mimetic SO: yeast age-related superoxide inhibition as caloric restriction mimetic | superoxide response (% of plate mean), % at 10 µM | S. cerevisiae aged cells, superoxide DHE fluorescence; hits give low values | hit rate 0.18% among 330,000;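 active = superoxide response under a set limit, about three screen SD below normal, cut at about 65% in these data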;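 also: yeast aged for seven days with compound at 30 °C before DHE staining; 100% = average MFI of all compound-treated wells on the plate with controls excluded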
# PglD inh: inhibitors of Campylobacter jejuni PglD acetyltransferase; purified PglD enzyme, DTNB colorimetric CoA detection; inhibition, % at 12.5 µM; hit rate 0.098% among 360,000; AID 602405; in the data active = inhibition above about 16%, passing the limit was not always enough
# Ecoli rRNA inh: selective bacterial rRNA inhibition in E. coli; E. coli WT GFP vs humanized-ribosome RFP mutants, fluorescence, 24 h; hits give low values; DMSO median 0, no signal -100; GFP signal change (wild-type ribosome), % (test concentration not listed); hit rate 1.6% among 350,000;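 active = significant combined selectivity score with lowered wild-type GFP, culture density cut under 30%, mutant RFP and density less affected; inactive = any of these conditions unmet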
# Cneo AK release: causes C. neoformans cell lysis. adenylate kinase release luminescence, 4 h; normalised: neutral wells 0, clomiphene wells 100. lysis activity, % at 15 µM. hit rate 0.2% among 360,000;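 active = mean lysis activity across replicates of at least 80%, whatever share of replicates individually reach that level; inactive = mean lysis activity below 80%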
#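 Signal: Adenylate kinase release luminescence | Assay system: Log-phase Cryptococcus neoformans yeast cells | Input: Cells at 5 × 10^6 per mL | Buffer or medium: Fresh YPD growth medium | Compound: Single dose | Schedule: Static 4 h at 37 °C with compound, 1 h detection | Controls: Clomiphene | Read-out: Luminescence rise reflecting yeast cell lysis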
# * = called active by the depositor; nt = no result shown.
SMILES,Mot1-301 SUMO,CR mimetic SO,PglD inh,Ecoli rRNA inh,Cneo AK release
O=C(C1CC1)N1CCCCN2[C@H](C1)[C@@H](c1ccc(C#CC3CC3)cc1)[C@@H]2CO,nt,nt,3,nt,0
CC(C)NC(=O)N(C)C[C@H]1Oc2cc(C#Cc3ccccn3)ccc2S(=O)(=O)N([C@H](C)CO)C[C@H]1C,nt,nt,2,4,4
S=C(Nc1ccccn1)NC1CCCCC1,11,88,0,-23*,17
O=C(N/N=C/c1ccc([N+](=O)[O-])cc1)c1cc(-c2ccc3c(c2)OCO3)n[nH]1,5,97,nt,-2,nt
CCC(=O)N[C@H]1CC[C@H](CC(=O)OC)O[C@@H]1CO,nt,nt,0,4,-6
CC(C)C(=O)Nc1ncc(Cc2ccc(Cl)cc2)s1,-5,93,nt,-28*,nt
CC1Cc2cc(/C=C3/SC(=S)NC3=O)ccc2O1 (stereo not given),-12,101,-1,-20*,-4
Cc1ccc(S(=O)(=O)Nc2ccc3c(c2)C(=O)N([C@H](C)CO)C[C@@H](C)[C@H](CN(C)C(=O)Nc2ccccc2)OCCCC[C@@H](C)O3)cc1,nt,nt,-5,-1,52
COC(=O)[C@]12CCCCC=C1N(Cc1ccccc1)C(=O)[C@H](CC(=O)N1CCCCC1)C2,nt,nt,nt,-26*,nt
CCS(=O)(=O)NCC[C@H]1CC[C@H](NC(=O)C2CCCCC2)[C@@H](CO)O1,nt,nt,nt,1,nt
O=[N+]([O-])c1ccccc1/C=C/C=N/n1c(-c2ccccc2F)n[nH]c1=S,-13,102,-1,-21*,3
Clc1nc(Cl)c2ncn(-c3ccccc3)c2n1,nt,nt,2,-17*,-2
O=C(NNC(=O)c1cccc2ccccc12)c1cccc(Br)c1,nt,nt,8,-22*,0
COc1ccccc1C(=O)N1CC(=O)Nc2ccc(C)cc2C1c1ccc(F)cc1 (stereo not given),23,90,-5,0,-4
O=C(NC1CCCCC1)N[C@@H]1CC[C@@H](CCNS(=O)(=O)c2ccc(Cl)cc2)O[C@H]1CO,nt,nt,0,-3,94*
COc1ccc(C)cc1-n1c(=O)c2ccccc2c2ccccc2c1=O,nt,nt,nt,-26*,nt
C=C(C)CSc1cc(C)nc2c(-c3ccccc3)c(C)nn12,8,86,-1,-49*,-4
C[C@@H]1CN([C@H](C)CO)C(=O)CCCn2nncc2CO[C@H]1CN(C)C(=O)Nc1ccc(C(F)(F)F)cc1,nt,nt,-1,-54,4
COc1ccc(CN(C)C[C@H]2Oc3ccc(N(C)C)cc3CC(=O)N([C@@H](C)CO)C[C@H]2C)cc1,nt,nt,1,0,-3
O=C(NC(=S)Nc1ccccc1N1CCOCC1)c1cccs1,8,95,nt,-29*,nt
Cc1ccc(S(=O)(=O)NC2CCN(Cc3cccc(OCCO)c3)CC2)cc1,nt,nt,-1,nt,0
COc1ccc(NC(C)=O)cc1NC(=O)CSc1nc2ncccc2[nH]1,331*,92,3,nt,-1
CS(=O)(=O)N1CC(=O)N2[C@H](C1)[C@H](c1ccc(C#Cc3ccccc3)cc1)[C@@H]2CO,nt,nt,nt,2,nt
Cc1ccnc(NC(c2ccccc2)c2ccc3cccnc3c2O)c1 (stereo not given),nt,nt,0,-58,4
CCCNC(=O)[C@@H]1[C@@H](CO)[C@@H]2Cn3c(ccc(C4=CCCCC4)c3=O)[C@H]1N2Cc1cocn1,nt,nt,0,3,53
SMILES,Mot1-301 SUMO,CR mimetic SO,PglD inh,Ecoli rRNA inh,Cneo AK release
CCOC(=O)c1ccccc1NC(=O)Cc1ccccc1OC,391*,103,-10,nt,-4
CC(C)N1C(=O)CCC1C(=O)N1CCCc2ccccc21 (stereo not given),-1,112,25*,nt,3
CSc1cccc(NC(=S)N2CCC(c3ccccc3)C2)c1 (stereo not given),37,93,6,-25*,10
COc1ccc(N2CCN(C(=O)c3ccc(NS(=O)(=O)c4cccs4)cc3)CC2)cc1,-18,81,-1,-23*,16
COc1ccc(NC(=O)Nc2ccc3c(c2)CC(=O)N([C@H](C)CO)C[C@H](C)[C@H](CN(C)C(=O)Nc2ccccc2)O3)cc1,nt,nt,1,2,-1
Cc1c(OC(C)C(=O)O)ccc2c(-c3ccccc3)cc(=O)oc12 (stereo not given),-4,93,1,1,-1

# Source: PubChem BioAssay
